ChEMBL document CHEMBL1781963, “Discovery of novel hepatoselective HMG-CoA reductase inhibitors for treating hypercholesterolemia: a bench-to-bedside case study on tissue selective drug distribution” (Bioorg Med Chem Lett, 2011)

How the values were obtained:
Assay type in all cases: ADME, cell-based
[1] = target: T1, OATP2B1 (Homo sapiens, UniProt O94956); assay: Drug uptake by human hepatic OATP2B1 transporter expressed in HEK293 cells at 10 uM relative to wild-type HEK293 cells; details: HEK293 cells expressing OATP2B1, read-out: FC
T1 sequence (O94956 whole entry): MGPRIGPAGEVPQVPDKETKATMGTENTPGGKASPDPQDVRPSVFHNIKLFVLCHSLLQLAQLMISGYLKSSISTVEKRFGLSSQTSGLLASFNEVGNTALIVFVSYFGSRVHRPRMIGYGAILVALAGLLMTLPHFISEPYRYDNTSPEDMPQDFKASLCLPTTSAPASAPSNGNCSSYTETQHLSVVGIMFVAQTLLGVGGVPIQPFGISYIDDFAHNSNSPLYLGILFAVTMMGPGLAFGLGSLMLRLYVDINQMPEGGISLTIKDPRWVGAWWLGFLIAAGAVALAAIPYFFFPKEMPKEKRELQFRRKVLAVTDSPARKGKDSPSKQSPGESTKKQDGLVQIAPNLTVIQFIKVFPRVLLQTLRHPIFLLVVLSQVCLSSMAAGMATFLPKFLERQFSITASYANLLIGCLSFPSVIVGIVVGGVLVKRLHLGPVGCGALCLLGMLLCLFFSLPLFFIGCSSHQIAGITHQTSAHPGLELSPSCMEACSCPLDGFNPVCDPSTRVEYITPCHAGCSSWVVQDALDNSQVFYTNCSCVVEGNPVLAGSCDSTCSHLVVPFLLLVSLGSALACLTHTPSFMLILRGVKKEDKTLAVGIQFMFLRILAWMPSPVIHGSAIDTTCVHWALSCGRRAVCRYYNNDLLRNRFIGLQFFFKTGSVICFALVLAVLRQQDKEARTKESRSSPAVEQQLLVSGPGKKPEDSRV
How it was run: (§1)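 Individual hepatic OATP transporters were over-expressed in CHO or HEK293 cells: rat rOatp1a1, rOatp1a4 and rOatp1b2, and human hOATP1B1, hOATP1B3 and hOATP2B1. Substrate uptake is expressed as fold difference relative to the wild-type parental line. Rosuvastatin/pravastatin served as positive control and midazolam as negative control in each assay.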

[2] = test system: Hepatocyte; assay: Drug uptake in sandwich-cultured rat hepatocytes assessed per mg of protein at 1 uM in presence of rifamycin SV
How it was run: (§2)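 Rat or human hepatocytes were cultured in sandwich configuration with a Matrigel overlay and compound uptake was measured. Active uptake was assessed by inhibition with the pan-OATP inhibitor rifamycin SV. Rosuvastatin/pravastatin served as positive control and midazolam as negative control.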

[3] = test system: Hepatocyte; assay: Drug uptake in sandwich-cultured rat hepatocytes assessed per mg of protein at 1 uM; how it was run: as §2
[4] = target: T2, OATP1A1 (Rattus norvegicus, UniProt P46720); assay: Drug uptake by rat hepatic OATP1A1 transporters expressed in CHO cells at 1 uM relative to wild type CHO cells; details: CHO cells expressing rat OATP1A1, read-out: FC; how it was run: as §1
T2 sequence (P46720 whole entry): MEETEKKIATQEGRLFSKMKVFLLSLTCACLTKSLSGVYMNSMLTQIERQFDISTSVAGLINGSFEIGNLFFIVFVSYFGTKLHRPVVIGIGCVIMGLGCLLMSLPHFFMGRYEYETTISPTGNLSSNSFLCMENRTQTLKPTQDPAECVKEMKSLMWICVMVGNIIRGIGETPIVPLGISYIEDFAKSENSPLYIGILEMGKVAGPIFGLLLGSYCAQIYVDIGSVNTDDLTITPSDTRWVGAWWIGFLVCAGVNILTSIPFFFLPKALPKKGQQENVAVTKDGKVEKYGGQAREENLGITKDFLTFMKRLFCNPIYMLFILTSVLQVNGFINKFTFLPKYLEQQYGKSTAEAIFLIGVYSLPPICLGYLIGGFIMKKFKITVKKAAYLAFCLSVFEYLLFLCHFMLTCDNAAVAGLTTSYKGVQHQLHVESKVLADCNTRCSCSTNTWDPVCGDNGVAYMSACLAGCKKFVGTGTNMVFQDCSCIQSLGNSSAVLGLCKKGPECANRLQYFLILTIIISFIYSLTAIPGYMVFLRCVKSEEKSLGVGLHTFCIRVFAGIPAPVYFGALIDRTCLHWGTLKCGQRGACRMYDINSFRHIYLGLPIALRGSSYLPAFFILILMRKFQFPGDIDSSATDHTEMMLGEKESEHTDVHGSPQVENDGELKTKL

[5] = target: T3, OATP1B2 (Rattus norvegicus, UniProt Q9QZX8); assay: Drug uptake by rat hepatic OATP1B2 transporters expressed in CHO cells at 10 uM relative to wild type CHO cells; details: CHO cells expressing rat OATP1B2, read-out: FC; how it was run: as §1
T3 sequence (Q9QZX8 whole entry): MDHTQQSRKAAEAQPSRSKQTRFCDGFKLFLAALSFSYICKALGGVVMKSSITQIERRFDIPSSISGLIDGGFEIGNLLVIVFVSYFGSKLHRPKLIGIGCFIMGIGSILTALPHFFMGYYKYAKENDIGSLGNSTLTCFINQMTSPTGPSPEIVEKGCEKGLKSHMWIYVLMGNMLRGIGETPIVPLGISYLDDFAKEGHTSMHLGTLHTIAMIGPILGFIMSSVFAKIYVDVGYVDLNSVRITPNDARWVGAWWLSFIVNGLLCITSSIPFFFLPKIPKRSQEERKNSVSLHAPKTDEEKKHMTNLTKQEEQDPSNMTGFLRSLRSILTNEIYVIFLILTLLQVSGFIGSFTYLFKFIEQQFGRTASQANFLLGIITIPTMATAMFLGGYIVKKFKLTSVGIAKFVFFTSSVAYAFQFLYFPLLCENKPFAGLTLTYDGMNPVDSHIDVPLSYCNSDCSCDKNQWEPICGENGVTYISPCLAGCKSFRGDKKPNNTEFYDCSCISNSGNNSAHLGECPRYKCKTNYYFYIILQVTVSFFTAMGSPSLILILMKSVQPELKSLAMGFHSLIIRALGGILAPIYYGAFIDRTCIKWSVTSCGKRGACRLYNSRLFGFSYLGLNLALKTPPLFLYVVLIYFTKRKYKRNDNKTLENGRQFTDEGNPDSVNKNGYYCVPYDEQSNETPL

Structure (SMILES)	uptake ratio at 10 µM [1]	Drug uptake [2] [%]	Drug uptake [3] [pmol/min/mg]	uptake ratio at 1 µM [4]	uptake ratio at 10 µM [5]
CC(C)c1nc(N(C)S(C)(=O)=O)nc(-c2ccc(F)cc2)c1/C=C/[C@@H](O)C[C@@H](O)CC(=O)O [ROSUVASTATIN]	6.6	97	24	8.2	
Cc1ncc2n1-c1ccc(Cl)cc1C(c1ccccc1F)=NC2 [MIDAZOLAM]	0.7			1.6	1.3
Cc1ccc(CNC(=O)c2nn(-c3ccc(F)cc3)c(CC[C@@H](O)C[C@@H](O)CC(=O)O)c2C(C)C)cc1	1.4	98	14	3.6	2.6
CC[C@H](C)C(=O)O[C@H]1C[C@H](O)C=C2C=C[C@H](C)[C@H](CC[C@@H](O)C[C@@H](O)CC(=O)O)[C@H]21 [PRAVASTATIN]				2.4	7
O=C([O-])C[C@H](O)C[C@H](O)CCn1c(-c2ccc(F)cc2)nc(C(=O)NCc2cccc(F)c2)c1C1CC1.[Na+]	6.8	100	17	5.8	1.7
